From PubChem
The list is not random: actives were taken first. Their share in the collection is about 1.7%.
SUMO1-SIM PPI: SUMO1-SIM interaction modulation | SUMO1 binding to a labelled peptide, TR-FRET, 1 h | inhibition, % at 20 µM | 0.33% of 360,000 active; in the data active = inhibition above about 37%
Target sequence (P63165 whole entry, looked up): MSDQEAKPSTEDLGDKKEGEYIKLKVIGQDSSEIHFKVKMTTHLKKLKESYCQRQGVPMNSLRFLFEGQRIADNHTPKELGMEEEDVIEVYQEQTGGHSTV
LMPTP inh: blocks human LMPTP phosphatase | P24666 | recombinant LMPTP-A, OMFP fluorogenic substrate, fluorescence intensity | inhibition, % at 20 µM | 0.22% of 360,000 active;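 active = compounds that cut the enzyme signal by at least half of the control window in the single-dose screen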;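 note: plate controls were DMSO wells with enzyme plus substrate for no effect and substrate without enzyme for full effect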
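Test system – LMPTP-A phosphatase enzyme · Quantity – 0.625 nM LMPTP-A final · Reagent – OMFP substrate, 400 µM final · Dosing – one test concentration per compound, 20 µM, with 3% DMSO overall · Timing – 50 min enzyme reaction at room temperature, protected from light · Detection – fluorescence intensity · Controls – substrate-only low control, DMSO enzyme-plus-substrate high control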
DNMT1 block: inhibitors of human DNMT1; DNMT1 molecular beacon, Hinp1I cleavage, fluorescence; inhibition (reported as % activation of signal), % at 10 µM; 0.83% of 360,000 active; AID 588458; in the data active = inhibition above about 50%
STEP inh: blocks human striatal-enriched tyrosine phosphatase; recombinant STEP, OMFP fluorogenic substrate, fluorescence; AID 588621; inhibition, % at 20 µM; 0.25% of 360,000 active; P54829;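 active = inhibition at 20 µM, scaled per plate between control wells, above about 37%, limit read from the data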;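 note: 0% = DMSO with enzyme and substrate and 100% = substrate only without enzyme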
Target sequence (P54829 whole entry, looked up): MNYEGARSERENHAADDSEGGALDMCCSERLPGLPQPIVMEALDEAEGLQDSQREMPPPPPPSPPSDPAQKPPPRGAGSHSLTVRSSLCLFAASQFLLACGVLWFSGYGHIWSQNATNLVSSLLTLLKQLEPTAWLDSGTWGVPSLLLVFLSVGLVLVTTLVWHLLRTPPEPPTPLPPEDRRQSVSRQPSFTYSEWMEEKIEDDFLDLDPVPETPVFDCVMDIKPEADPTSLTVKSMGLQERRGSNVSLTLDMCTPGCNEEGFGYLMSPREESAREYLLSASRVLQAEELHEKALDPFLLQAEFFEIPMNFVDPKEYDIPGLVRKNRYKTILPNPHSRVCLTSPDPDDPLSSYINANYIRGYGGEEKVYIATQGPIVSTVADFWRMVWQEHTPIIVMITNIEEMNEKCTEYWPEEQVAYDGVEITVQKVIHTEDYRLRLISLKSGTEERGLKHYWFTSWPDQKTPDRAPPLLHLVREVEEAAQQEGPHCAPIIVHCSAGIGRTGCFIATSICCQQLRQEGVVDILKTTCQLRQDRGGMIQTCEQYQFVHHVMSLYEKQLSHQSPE
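System: isolated STEP enzyme; schedule: 20 min enzyme reaction at room temperature, protected from light; medium: Bis-Tris buffer pH 6.0, 2.5 mM DTT, 0.005% Tween 20; signal: fluorescence, 480/540 nm; dosing: single compound dose of 20 µM, 1% DMSO final; also added: OMFP substrate, 25 µM final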
Scp-1 inhibitor: inhibitors of human Scp-1 phosphatase; Q9GZU7; inhibition, % at 20 µM; 0.88% of 340,000 active; Recombinant Scp1, phosphopeptide, malachite green phosphate absorbance;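 active = inhibition above about 50% at 20 µM, limit read from the data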;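 note: plate controls were DMSO wells with enzyme for no effect and wells lacking enzyme for full effect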
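Test system: SCP-1 phosphatase catalytic domain, residues 76-261; measured by: colorimetric phosphate reagent with accelerator and stabiliser, absorbance at 630 nm; timing: enzyme reaction 45 min at room temperature, colour 5 min, stabilisation 30 min; also added: Phosphorylated 17-residue peptide substrate; compound dosing: one concentration, 20 µM, with 1.0% DMSO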
Scp-1 conf: confirmation of human Scp-1 phosphatase inhibitors | AID 540281 | recombinant SCP-1 catalytic domain, phosphate release, malachite green absorbance | inhibition, % at 20 µM | 61% of 2,500 active | shares compounds with Scp-1 inhibitor;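 note: plate controls were DMSO with enzyme for no effect and buffer wells lacking enzyme for full effect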
Scp-1 MG ctr: interferes with malachite green readout, flagging false Scp-1 hits | shares compounds with Scp-1 inhibitor | Colorimetric interference counterscreen, malachite green absorbance 630 nm | apparent inhibition (interference), % at 20 µM | 2,500 tested, under 10 active | AID 540313;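 note: compounds added after enzyme reaction finished so only phosphate colour detection is probed; plate controls were DMSO wells with completed Scp-1 reaction for no effect and substrate wells lacking enzyme for full effect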
Scp-1 Tm shift: binds human Scp-1, shifting its melting temperature; 25% of 1,500 active; Recombinant SCP1, Sypro Orange thermal shift Tm; shares compounds with Scp-1 inhibitor; thermal shift relative to vanadate control, % at 40 µM;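 active = substances whose mean melting-temperature shift, as a percentage of the reference inhibitor's shift, reaches about 5.3%, limit read from the data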;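 note: 0% = Tm of DMSO wells and 100% = Tm with sodium orthovanadate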
Active calls of the source: *; x = no result given; ! = not confirmed by another sample.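 Rule for the calls, unless noted: active = inhibition of at least 30% at 20 µM; inactive = the rest.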

SMILES	SUMO1-SIM PPI	LMPTP inh	DNMT1 block	STEP inh	Scp-1 inhibitor	Scp-1 conf	Scp-1 MG ctr	Scp-1 Tm shift
CC(=O)Nc1ccc(N=Cc2c(O)n(Cc3ccco3)c(=O)[nH]c2=O)cc1	55.2*	1.1	2.2	6.3	72.5*	51.0*	-6.5	-5.5
O=c1[nH]c(O)c(/C=C2/C=CC(c3cc(Cl)ccc3Cl)=N2)c(=O)[nH]1	56.6*	46.0	16.6	0.3	-7.2	24.6	-20.2	x
COC(=O)C1=C(c2cccc(C#N)c2)C[C@@H]2CC[C@H]1N2C(=O)N1CCCC1	2.3	0.2	4.4	1.1	-3.5	x	x	x
C[N+]1(C)CCc2cc3c(cc2[C@H]1[C@@H]1OC(=O)c2c1ccc1c2OCO1)OCO3	3.4	-1.2	-0.7	2.1	98.5*!	82.4*	-15.3	-24.0
ClCC(Br)CBr (centres undefined)	-4.0	0.3	1.3	-0.9	2.7	x	x	x
CCCC[N+]12CCC(CC1)C(C(=O)c1cccs1)C2 (centres undefined)	-7.0	-0.1	-2.9	-2.4	98.0*	103.1*	6.1	-4.5
Cc1nn(CC(C)C)c(Cl)c1C(=O)NC1CCCC1	-3.2	-1.1	-0.1	-3.2	x	x	x	x
O=C1NC(=O)N(c2ccccc2)C(=O)/C1=C\c1ccc([N+](=O)[O-])s1	x	x	x	x	16.8	x	x	x
CCCCc1ccc(NC2=NCCCS2)cc1	5.7	-1.5	-3.4	0.5	-3.4	x	x	x
CNC(=O)OCc1n(C)cc[n+]1C	3.7	-3.6	0.7	-2.8	55.0*	11.2	-1.0	x
C[n+]1ccc(-c2ccncc2)cc1	-24.8	-4.9	-1.1	1.5	95.6*	3.6	-9.3	x
COC(=O)C1C(O)C(C)C(O)C(C)/C=C\C=C(/C)C(=O)Nc2c(C)c(OC(C)=O)c3c(c2O)C(=O)C(C)=C2OCOC(=C23)/C(C)=C/C(C)(O)C(O)C(C)C1O (centres undefined)	-24.4	2.1	-9.1	0.3	-7.0	x	x	x
CCC(C)NC(=O)c1c(N)n(CCCOC)c2nc3ccccc3nc12 (centres undefined)	41.3*	5.2	38.5	-0.3	-2.2	x	x	x
O=c1[nH]c2ccccc2n1C1CCN(C(c2nnnn2-c2ccc3c(c2)OCCO3)C2CC2)CC1 (centres undefined)	1.9	2.8	-4.3	0.1	x	x	x	x
CSc1nc(N)c(N=Nc2ccc([As](=O)(O)O)cc2)c(=O)[nH]1	39.2*	43.3	17.9	0.3	16.2	x	x	x
NC(=O)c1ccc(N=Cc2c(O)n(Cc3ccco3)c(=O)[nH]c2=O)cc1	98.9*	34.1	61.5*	31.8	87.1*	67.0*	-11.4	-10.1
C[N+]12CCC(CC1)C(=C(c1ccccc1)c1ccccc1)C2	-3.1	-0.4	4.8	-2.6	93.9*	78.3*	-19.9	-16.6
Cc1cc(/C=C2\C(=O)NC(=O)N(c3ccc(F)cc3)C2=O)c(C)n1-c1cccc(C(=O)O)c1	22.6	-0.7	36.7	1.9	11.2	x	x	x
CCN1C[C@]2(CO)CC[C@H](OC)[C@@]34C5C[C@H]6[C@H](OC)C5[C@](O)(C[C@H]6OC)[C@@H](C(OC)C23)[C@@H]14 (some centres undefined)	0.6	0.9	1.0	-1.4	-1.3	x	x	x
COc1ccc(CC(C)Nc2cccc(F)c2)cc1 (centres undefined)	-0.8	0.7	-0.5	-1.4	-3.7	x	x	x
NC(=O)c1ccc(N)nc1	0.4	-0.4	-1.1	1.2	-11.7	x	x	x
CCC(CO)(C(=O)OC1C[N+]2(C)CCC1CC2)c1ccccc1 (centres undefined)	-2.3	-0.4	1.1	1.0	93.8*	80.5*	-16.9	-0.8
Cc1ccc(C)c(NC(=S)NCCc2cnc[nH]2)c1	1.8	-4.9	5.3	5.1	0.4	x	x	x
O=C(CCc1ccccc1)N1Cc2cc(-c3ccccc3)ccc2-n2nncc2C1	6.7	0.9	-12.1	0.0	x	x	x	x
CCc1sc(C(=O)N2CCC3(CC2)OCCO3)cc1Br	-1.6	-1.3	1.3	-0.4	54.3*	-6.8	-5.4	x
SMILES	SUMO1-SIM PPI	LMPTP inh	DNMT1 block	STEP inh	Scp-1 inhibitor	Scp-1 conf	Scp-1 MG ctr	Scp-1 Tm shift
C=CCN1C(=O)NC(=O)/C(=C/c2cccn2C)C1=O	-4.7	-1.1	1.5	2.5	-5.2	x	x	x
O=C(O)CCn1cc(C=C2C(=O)NC(=S)NC2=O)c(-c2cccc(Cl)c2)n1	7.8	-0.4	-0.1	-2.1	67.1*	42.4*	-13.4	-18.5
C[N+]1(C)C2CCC1CC(OC(=O)c1c[nH]c3ccccc13)C2 (centres undefined)	2.3	0.6	2.1	2.7	54.4*	-6.2	-16.1	x
COc1cc(CN2CCNCC2)cc(OC)c1OC	7.3	-3.9	-0.1	-1.8	-2.4	x	x	x
CN1C(=O)NC(=O)/C(=C/c2ccc([N+](=O)[O-])s2)C1=O	28.7	2.9	9.9	6.5	2.3	x	x	x
CCN1C(=O)NC(=O)/C(=C/c2cc(C)n(-c3sc(C)c(C)c3C#N)c2C)C1=O	17.5	0.4	10.2	-1.9	-2.7	x	x	x
COc1ccc(/C=C2\C(=O)NC(=S)N(C)C2=O)cc1C	71.8*	-0.2	93.9*	95.0*	100.2*	69.5*	-16.4	-9.2
Cc1cc(C)cc(N2C(=O)NC(=O)/C(=C\c3cccn3-c3ccc(Cl)cc3)C2=O)c1	6.8	-0.6	16.7	1.0	-10.1	x	x	x
O=[N+]([O-])c1cccc(C2N3CCCN23)c1 (centres undefined)	-8.1	-3.0	-0.1	0.2	-4.7	x	x	x
CC1CCCC(C2(O)C(=O)Nc3ccccc32)C1=O (centres undefined)	2.8	-2.7	-1.8	-6.6	57.3*	1.7	-14.5	x
COC(=O)C1=C(c2ccc(OCc3ccccc3)cc2)C[C@@H]2CC[C@H]1N2C(=O)NCc1ccccc1C(F)(F)F	-3.0	5.1	-3.3	2.1	x	x	x	x
COc1ccc(CN2CCNCC2)c(OC)c1OC	-2.2	-3.9	1.0	-2.7	98.5*!	95.2*	-10.1	-13.9
O=C(NN=Cc1ccc(N(CCCl)CCCl)cc1)c1cccc([N+](=O)[O-])c1	13.0	32.7	22.9	1.6	93.3*	71.7*	-11.2	2.6
CCN(CC)P(=O)(c1n(CC)cc[n+]1CC)N(CC)CC	2.6	2.7	2.2	-2.9	102.8*	79.9*	-19.1	-9.8
O=C(O)CCn1cc(C=C2C(=O)NC(=O)NC2=O)c(-c2ccc(Br)cc2)n1	3.3	-1.9	4.8	3.5	8.0	x	x	x
